How the values were obtained:
[1] = tested on: GLC4 cell line; assay: Cytotoxic effect against GLC4 (human small cell lung carcinoma cell line) using the microculture tetrazolium (MTT) assay based on continuous incubation; type: functional
In short: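 GLC4 cells in exponential growth (>90% viable by trypan blue) seeded at 3750/well in RPMI 1640 + 10% FCS; compounds from 200× DMSO stocks, final DMSO ≤0.25%, top concentration 100 μM, present continuously for 4 days at 37 °C, 5% CO2. MTT added for 3 h 45 min, formazan dissolved in DMSO, absorbance 520 nm; IC50 = 50% growth inhibition; n=3 separate experiments.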

[2] = tested on: GLC4 cell line; assay: Cytotoxic effect against GLC4 (human small cell lung carcinoma cell line) using the microculture tetrazolium (MTT) assay based on 2 hr incubation; type: functional
In short: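 GLC4 SCLC cells (suspension, RPMI 1640 + 10% heat-inactivated FCS, 37 °C, 5% CO2), exponential phase, >90% viable; 3750 cells/well. Compounds diluted from 200× DMSO stocks (≤0.25% DMSO final), up to 100 μM; exposed 2 h, washed three times, then cultured 4 days. MTT 3 h 45 min, formazan in DMSO, A520; IC50 from % growth inhibition, triplicate separate experiments.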

Row | Molecule | IC50 ([1]; Homo sapiens, GLC4) | IC50 ([2]; Homo sapiens, GLC4, 2 h) | IC50 ([1]; glc4) | IC50 ([2]; glc4)
1 | COc1cc([C@@H]2c3cc4c(cc3[C@H](O)[C@H]3COC(=O)[C@H]23)OCO4)cc(OC)c1O | 0.03 µM | 3.1 µM | – | –
2 | COc1cc([C@@H]2c3cc4c(c(OC)c3[C@H](O)[C@H]3COC(=O)[C@H]23)OCO4)cc(OC)c1OC | 0.06 µM | 0.25 µM | – | –
3 | CC1CCC(C(C)C)C(O[C@@H]2OC(=O)[C@H](Cc3ccc4c(c3)OCO4)[C@H]2Cc2ccc3c(c2)OCO3)C1 (stereo partly drawn) | 44 µM | – | – | –
4 | COc1cc(C[C@H]2C(=O)O[C@@H](OC3CC(C)CCC3C(C)C)[C@@H]2C(Sc2ccccc2)(Sc2ccccc2)c2ccc3c(c2)OCO3)ccc1OCc1ccccc1 (stereo partly drawn) | > 100 µM | – | – | –
5 | COc1cc([C@@H](O)[C@H]2C(=O)O[C@@H](OC3CC(C)CCC3C(C)C)[C@@H]2C(=O)c2ccc3c(c2OC)OCO3)cc(OC)c1OC (stereo partly drawn) | 1.7 µM | 7.2 µM | – | –
6 | COc1cc([C@@H](O)[C@H]2C(=O)O[C@@H](OC3CC(C)CCC3C(C)C)[C@@H]2C2(c3ccc4c(c3OC)OCO4)SCCCS2)cc(OC)c1OCc1ccccc1 (stereo partly drawn) | 48 µM | – | – | –
7 | COc1cc([C@@H](O)[C@H]2C(=O)O[C@@H](OC3CC(C)CCC3C(C)C)[C@@H]2C2(c3ccc4c(c3OC)OCO4)SCCCS2)cc(OC)c1OC (stereo partly drawn) | 8.8 µM | 75 µM | – | –
8 | O=C1C[C@@H](C2(c3ccc4c(c3)OCO4)SCCCS2)CO1 | 36 µM | – | – | –
9 | CO[C@@H]1OC(=O)[C@H](Cc2ccc3c(c2)OCO3)[C@H]1C(Sc1ccccc1)(Sc1ccccc1)c1ccc2c(c1)OCO2 | > 100 µM | – | – | –
10 | CC1CCC(C(C)C)C(O[C@@H]2OC(=O)[C@H](Cc3ccc4c(c3)OCO4)[C@H]2C(Sc2ccccc2)(Sc2ccccc2)c2ccc3c(c2)OCO3)C1 (stereo partly drawn) | 40 µM | – | – | –
11 | COc1cc([C@@H](O)[C@H]2C(=O)O[C@@H](OC3CC(C)CCC3C(C)C)[C@@H]2C2(c3ccc(O)c(O)c3OC)SCCCS2)cc(OC)c1OCc1ccccc1 (stereo partly drawn) | 10 µM | > 100 µM | – | –
12 | COc1cc([C@@H]2c3cc4c(cc3[C@H](O[C@@H]3O[C@H](CO)[C@@H](O)[C@H](O)[C@H]3O)[C@H]3COC(=O)[C@H]23)OCO4)cc(OC)c1OC | 10 µM | 58 µM | – | –
13 | COc1cc(C[C@H]2C(=O)OC[C@@H]2Cc2ccc3c(c2)OCO3)ccc1O | 6.5 µM | > 100 µM | – | –
14 | COc1c(C2([C@@H]3CC(=O)O[C@H]3OC3CC(C)CCC3C(C)C)SCCCS2)ccc2c1OCO2 (stereo partly drawn) | 29 µM | – | – | –
15 | COc1ccc(C[C@H]2[C@H](OC3CC(C)CCC3C(C)C)OC(=O)[C@@H]2Cc2ccc(OC)c(OC)c2)cc1OC (stereo partly drawn) | 35 µM | – | – | –
16 | COc1c(C2([C@H]3COC(=O)C3)SCCCS2)ccc2c1OCO2 | 54 µM | – | – | –
17 | COc1cc([C@@H]2c3cc4c(cc3C[C@H]3COC(=O)[C@@H]32)OCO4)cc(OC)c1OC [DESOXYPODOPHYLLOTOXIN] | 0.008 µM | 0.12 µM | – | –
18 | COc1cc([C@@H]2c3cc4c(cc3[C@@H](O[C@@H]3O[C@@H]5CO[C@@H](C)O[C@H]5[C@H](O)[C@H]3O)[C@H]3COC(=O)[C@H]23)OCO4)cc(OC)c1O [ETOPOSIDE] | 0.82 µM | 4 µM | – | –
19 | COc1cc([C@@H]2c3cc4c(cc3[C@H](O)[C@H]3COC(=O)[C@H]23)OCO4)cc(OC)c1OC [PODOFILOX] | 0.06 µM | 0.15 µM | – | –
20 | COc1cc([C@@H]2c3cc4c(cc3[C@@H](O[C@@H]3O[C@@H]5CO[C@@H](c6cccs6)O[C@H]5[C@H](O)[C@H]3O)[C@H]3COC(=O)[C@H]23)OCO4)cc(OC)c1O [TENIPOSIDE] | 0.48 µM | 2.8 µM | – | –
21 | CISPLATIN | – | – | 1.1 µM | 4.6 µM
